Assay outcomes deposited in PubChem by several laboratories.
This is a sample that favours compounds with a hit; in the whole collection about 5.7% have one here.
Mdm2 MdmX PPI: human Mdm2/MdmX binding inhibition; SaOS-2 split-luciferase Mdm2/MdmX complementation, luminescence; O15151+Q00987; 330,000 compounds, 3% hits; inhibition, % at 8 µM;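 active means inhibition of at least 50% at 8 µM in the primary screen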
Target sequence (O15151 whole entry, looked up): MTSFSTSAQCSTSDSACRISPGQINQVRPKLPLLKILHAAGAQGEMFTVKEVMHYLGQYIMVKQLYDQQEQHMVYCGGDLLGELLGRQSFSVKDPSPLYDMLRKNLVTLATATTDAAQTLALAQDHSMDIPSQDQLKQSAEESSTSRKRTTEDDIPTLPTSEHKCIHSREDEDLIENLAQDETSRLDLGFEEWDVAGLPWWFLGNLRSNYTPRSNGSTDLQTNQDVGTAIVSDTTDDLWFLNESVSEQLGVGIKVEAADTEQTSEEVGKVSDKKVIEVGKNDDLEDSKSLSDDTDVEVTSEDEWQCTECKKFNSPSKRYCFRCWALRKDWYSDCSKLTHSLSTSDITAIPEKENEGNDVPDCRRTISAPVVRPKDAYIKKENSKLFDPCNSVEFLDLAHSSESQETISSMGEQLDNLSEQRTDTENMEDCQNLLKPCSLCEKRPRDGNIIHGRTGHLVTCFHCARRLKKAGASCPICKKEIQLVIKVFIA
Target sequence (Q00987 whole entry, looked up): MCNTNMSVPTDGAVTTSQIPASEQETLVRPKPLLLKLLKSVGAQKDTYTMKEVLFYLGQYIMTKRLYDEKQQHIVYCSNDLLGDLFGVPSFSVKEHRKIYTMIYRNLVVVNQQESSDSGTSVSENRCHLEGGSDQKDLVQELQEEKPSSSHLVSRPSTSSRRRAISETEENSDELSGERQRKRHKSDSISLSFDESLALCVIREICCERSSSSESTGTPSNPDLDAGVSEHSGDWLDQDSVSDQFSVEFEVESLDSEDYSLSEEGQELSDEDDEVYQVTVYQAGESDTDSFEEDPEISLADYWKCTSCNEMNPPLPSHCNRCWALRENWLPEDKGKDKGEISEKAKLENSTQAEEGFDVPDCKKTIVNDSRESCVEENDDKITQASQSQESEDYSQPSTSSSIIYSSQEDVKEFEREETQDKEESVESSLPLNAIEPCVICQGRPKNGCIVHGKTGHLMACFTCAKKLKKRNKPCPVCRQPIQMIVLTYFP
Beta apoptosis: blocks beta cell apoptosis | INS-1E cytokine-induced death, ATP luminescence, 48 h; percent of positive-control rescue, neutral wells zero | 300,000 compounds, 0.8% hits | protection from apoptosis, % (no concentration beside the values) | AID 435005;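 active means Every replicate reaches about 75%, or at least half do and their mean reaches it too, limit read from the data; inconclusive means At least half of replicates reach the limit but their mean does not; inactive means Under half of replicates reach the limit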;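 further: higher means more ATP so stronger rescue from cytokine killing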
Calb FLC: affects C. albicans growth with fluconazole | C. albicans CaCi-2 (fluconazole-resistant clinical isolate) + fluconazole, Alamar Blue growth, 48 h | growth inhibition, % (no concentration beside the values) | 300,000 compounds, 0.57% hits | AID 1979;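 active means growth inhibition above about 58% in most replicates, limit read from the data, passing the limit was not always enough; inconclusive means exactly half the replicates above a set limit; inactive means most replicates below a set limit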;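 further: all wells also contain fluconazole at 8 µg/ml as a sub-toxic cotreatment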
CSC inhib: cancer stem cell inhibition; cancer stem cell-like cells viability, luminescence; 300,000 compounds, 1.1% hits; inhibition, % at 7.5 µM; in the data active means inhibition above about 75%; inconclusive means no clear call, values can overlap the other calls; tested in HMLE shEcad cells
T cruzi repl: T. cruzi replication inhibition | T. cruzi beta-gal in NIH3T3, luminescence, 90 h | 300,000 compounds, 1.4% hits | inhibition, % (no concentration beside the values);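 active means mean inhibition across valid replicates above about 55%, limit read from the data; inconclusive means mean below that limit but half or more replicates reach it; inactive means mean below it, under half of replicates reach it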;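 further: signal also drops with host cell toxicity which is not excluded here; higher percent means less beta-gal luminescence so fewer parasites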
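assay system = mouse NIH/3T3 fibroblasts infected with β-gal-expressing T. cruzi Tulahuen C4 | input = 5,000 NIH/3T3 host cells per well | buffer or medium = DMEM plus 2% FBS | timing = 3 h host attachment, then at least 90 h co-culture | measured by = GalScreen luminescence, 60 min | evaluation = luminescence reflecting intracellular parasite burden, expressed as percent inhibition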
SKKanGAS inh: blocks kanamycin growth of S. pyogenes SKKanGAS strain; BacTiter-Glo, 6 h; AID 1662; 300,000 compounds, 1.3% hits; inhibition, % at 7.5 µM;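 active means mean replicate score, as percent of positive control median, at least 50; inconclusive means mean below 50 but one replicate at or above 50; inactive means mean and every replicate below 50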;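 further: strain carries kanamycin resistance gene driven by streptokinase promoter and grows in 40 µg/ml kanamycin; loss of luminescence reflects streptokinase promoter inhibition or plain growth inhibition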
Hits are given with their value; . = inactive; ? = inconclusive; / = no result given.

SMILES	Mdm2 MdmX PPI	Beta apoptosis	Calb FLC	CSC inhib	T cruzi repl	SKKanGAS inh
CC(C)=CCc1c(O)ccc(C(=O)Cc2ccccc2)c1O	.	.	.	97	.	.
CC(NC(N)=O)C(=O)Nc1ccc(Cl)c(S(=O)(=O)Nc2ccc(Cl)cc2)c1 (stereo unspecified)	.	.	.	.	.	.
CN(CC(=O)Nc1ccccc1N1CCCC1)S(=O)(=O)c1ccc(F)cc1	.	.	.	.	.	.
Cc1ccsc1CN(C(=O)c1ccc([N+](=O)[O-])cc1)C1CCS(=O)(=O)C1 (stereo unspecified)	.	.	.	.	.	.
CCCCCCSc1cc(-c2nc3cc(C)ccn3c2NCCCC)ccc1OC	.	.	.	77.2	.	.
COCC(C)NC(=O)c1cc2c(ccc3ccccc32)oc1=O (stereo unspecified)	.	.	.	.	.	.
C/C(=N\NC(=O)c1nn(C)c(C)c1Br)c1ccc(NC(=O)C2CCCC2)cc1	.	.	112	.	/	/
CCN1c2ccccc2N(C)C1(C)c1ccccc1 (stereo unspecified)	/	106.3	/	.	/	/
Cc1nc(SCc2nc3ccc(C(F)(F)F)cc3[nH]2)c2oc3ccccc3c2n1	.	.	/	103.6	/	/
N/C(=N\OC(=O)Nc1ccc(Cl)cc1)c1ncc(C(F)(F)F)cc1Cl	.	.	.	/	.	.
C[C@@H](C(=O)NCCc1ccccc1)N1C(=O)N2CCc3c([nH]c4ccccc34)[C@@]2(C)C1=O	.	.	.	.	61.3	.
Cc1ccc(NS(=O)(=O)c2ccc(N3CCN(c4ccc(O)cc4)CC3)c([N+](=O)[O-])c2)c(C)c1	.	.	.	83.1	.	.
C/C(=N/NC(=S)Nc1cccc(C)c1)c1cccc([N+](=O)[O-])c1	.	.	.	.	56	.
Cc1ccc(CCNC(=O)CN2C(=O)COc3ccccc32)cc1	.	.	.	.	67	.
Cc1onc(-c2ccc3c(c2)OCO3)c1-c1ccc2[nH]ccc2c1	.	.	.	.	.	.
CCOc1ccc(N(CC(=O)N2CCOCC2)S(=O)(=O)c2ccc(SC)cc2)cc1	.	.	.	.	.	.
Cc1cc(NCCN2CCOCC2)c2ccc3ccccc3c2n1	.	.	.	.	64.6	.
Cc1cc(C(=O)NNC(=O)Cc2ccc(Cl)c(Cl)c2)c(C)o1	.	/	/	/	/	/
O=C(CN1C(=O)COc2ccccc21)N(Cc1cccnc1)Cc1ccccc1F	.	.	.	.	75.9	.
Cc1nn(C)cc1C1Nc2ccccc2C(=O)N1O (stereo unspecified)	.	.	.	.	.	.
Cc1cc(C)c(NC(=O)COC(=O)Cc2cccs2)c(C)c1	.	.	.	/	.	.
CCN1C(=O)c2cccc3c(S(=O)(=O)Nc4ccncc4)ccc1c23	.	/	.	.	.	.
CC(=O)N(C(C)=O)c1ncnc2c1c(-c1ccc(Cl)cc1)nn2C(C)(C)C	.	.	.	.	61.1	.
OCCCCNCc1ccc(OCc2ccc(Cl)cc2)cc1	.	/	.	/	56.8	.
Cc1cccc(C(=O)Nc2cccc3cccnc23)c1	.	/	.	/	.	.
SMILES	Mdm2 MdmX PPI	Beta apoptosis	Calb FLC	CSC inhib	T cruzi repl	SKKanGAS inh
O=C(NC(=S)NNC(=O)[C@H]1C[C@@H]1c1ccccc1)c1ccc(F)cc1	.	/	.	.	.	82
CCN(CC)C(=S)SCC(=O)c1ccccc1	.	/	.	.	.	.
CC(CCc1ccccc1)NC(=O)CN1CCN(c2ccc(O)cc2)CC1 (stereo unspecified)	.	.	94.9	.	.	.
C=CCn1c(=O)[nH]c2nc3cc(N=CN(C)C)c(C)cc3nc2c1=O	.	.	.	.	.	.
O=C(NCc1ccccc1)C(=O)NCC1OCCN1S(=O)(=O)c1ccc([N+](=O)[O-])cc1 (stereo unspecified)	.	.	.	.	60.5	.
Cn1c(O)c(N=NC(=O)c2cc(-c3cccs3)nc3ccccc23)c2ccccc21	.	.	.	/	.	80.0
CC(C)(C)OC(=O)C[C@@H]1C/C=C\C[C@H](CC(=O)NCCO)C(=O)NC[C@H](c2ccccc2)OC1=O	.	.	/	.	/	/
CC(C)(C)NC(=S)NNC(=O)[C@H]1C[C@@H]1c1ccccc1	.	.	.	.	.	.
CCn1c(C)nc2cc(C(=O)NNC(=S)Nc3ccc(Cl)cc3Cl)ccc21	.	.	95.3	.	.	.
CCCNC(=O)c1ccc(CN2CCc3ccccc3C2)cc1	.	.	.	.	.	.
COc1ccccc1NC(=O)CN(c1ccc(C23CC4CC(CC(C4)C2)C3)cc1)S(C)(=O)=O	.	101	.	.	.	.
CCN1CCN(c2cc(C)c3cc(NC(=O)c4ccc(OC)c(OC)c4)ccc3n2)CC1	.	.	.	.	.	.
CN(c1nc2ccccc2[nH]c1=O)C1CCCCC1	.	.	.	.	/	.
CCOC(=O)c1ccc(NC(=S)NC2CCCC2)cc1	.	.	.	/	.	.
O=C(Nc1nccs1)c1ccc(COc2c(F)c(F)cc(F)c2F)o1	.	.	/	.	/	/
C[C@H]1CN=C(N(C)C)N1CCc1ccc(F)cc1	.	.	/	.	/	/
N/C(=N\OC(=O)c1ccc(Cl)c(Cl)c1)c1ccccn1	.	.	.	/	.	.
COc1cccc(/C=C2\SC(=S)N(NS(=O)(=O)c3ccccc3)C2=O)c1OC	.	.	.	.	.	.
COc1cccc(COC(=O)C2CCN(C(=O)c3ccc(F)cc3)CC2)c1OC	.	/	.	.	.	.
CCN(CC(=O)NCc1ccc(Cl)cc1)C(=O)c1ccc(S(=O)(=O)NCc2ccco2)cc1	.	.	.	.	.	.
Cn1c(N2CCOCC2)c(/C=N/O)c2ccccc21	.	.	.	.	.	.
COc1ccc(C(=O)Nc2ccccc2C(=O)Nc2ccccc2C(=O)O)cc1	.	.	80.5	.	.	.
CCC(=O)Nc1ccc(C(=O)OCc2ccccc2Cl)cc1	.	.	?	.	60.7	.
Cc1nn(C)c(C)c1NC(=O)CSc1nc(C2CC2)nc2c1cnn2-c1ccccc1	.	.	.	.	.	.
Cc1ccc(SCc2ccc(C(=O)Nc3cccc([N+](=O)[O-])c3C)cc2)cc1	.	.	.	.	60	.
SMILES	Mdm2 MdmX PPI	Beta apoptosis	Calb FLC	CSC inhib	T cruzi repl	SKKanGAS inh
CN1CCc2c(C#N)c(N3CCCCC3)nc(NCc3ccccc3)c2C1	.	.	.	.	56	.
CC(Oc1ccc(Cl)cc1C(N)=O)C(=O)N1CCc2ccccc21 (stereo unspecified)	.	.	/	.	/	/
O=[N+]([O-])c1cc(-c2cnc3ccccc3n2)ccc1Oc1ccc(Cl)cc1	.	.	.	76.7	.	.
CSCc1cc(N(C)c2ccccc2)nc(-c2ccccn2)n1	.	.	.	.	60.1	75.4
CC1(C)CC(=O)C2=C(C1)c1c(ccc3ccccc13)NC2c1cc([N+](=O)[O-])cc([N+](=O)[O-])c1O (stereo unspecified)	.	.	110.8	.	.	71.8
CN1CCN(S(=O)(=O)c2cccc(C(=O)Nc3sc4c(c3-c3nc5ccccc5[nH]3)CCCC4)c2)CC1	.	.	.	/	58	.
